According to ChEMBL document CHEMBL1138436, “Biological activity and chemistry of taxoids from the Japanese yew, Taxus cuspidata” (J Nat Prod, 2004):
Values after ≈ are worked out from the molar mass of the structure shown.

Assays:
KB = assay: Cytotoxicity against human KB cells; type: functional, cell-based
[1] = Reversal of multidrug resistance in human 2780AD cells assessed as increase in vincristine accumulation at 10 ug/ml relative to verapamil; type: functional, A2780 ADR
[2] = Reversal of multidrug resistance in human 2780AD cells assessed as increase in vincristine accumulation at 1 ug/ml relative to verapamil; type: functional, A2780 ADR
[3] = Reversal of multidrug resistance in human 2780AD cells assessed as increase in vincristine accumulation relative to verapamil; type: functional, A2780 ADR; design: concentration or dose not given beside the values
P388 [4] = assay: Antitumor activity against vincristine-resistant mouse P388 cells implanted in CDF1 mouse at 0.2 mg/kg assessed as median survival time relative to control; type: functional
Procedure, shortened: (§1)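 CDF1 mice were implanted i.p. with P388/VCR (vincristine-resistant) leukemia cells on day 0. Vincristine was given i.p. daily for 5 days, alone or together with a taxoid at 200 mg/kg. There were 5 mice per group. T/C (%) is the median survival time of treated mice divided by that of untreated control mice.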

P388 [5] = assay: Antitumor activity against vincristine-resistant mouse P388 cells implanted in CDF1 mouse at 0.1 mg/kg assessed as median survival time relative to control; type: functional; procedure, shortened: as §1

Structure (SMILES)	IC50 (KB) [ng/mL]	other results
C=C1[C@@H](O)CC[C@@]2(C)[C@@H](OC(C)=O)[C@H](OC(C)=O)C3=C(C)C(=O)C[C@@](O)([C@@H](OC(C)=O)[C@H]12)C3(C)C	80 (≈ 162 nM)	–
CC(=O)O[C@@]12CO[C@@H]1C[C@H](O)[C@@]1(C)C(=O)[C@H](O)C3=C(C)[C@@H](OC(=O)[C@H](O)[C@@H](NC(=O)c4ccccc4)c4ccccc4)C[C@@](O)([C@@H](OC(=O)c4ccccc4)[C@H]21)C3(C)C	1.5 (≈ 1.85 nM)	–
C/C=C(\C)C(=O)N[C@@H](c1ccccc1)[C@@H](O)C(=O)O[C@H]1C[C@@]2(O)[C@@H](OC(=O)c3ccccc3)[C@@H]3[C@]4(OC(C)=O)CO[C@@H]4C[C@H](O)[C@@]3(C)C(=O)[C@H](O)C(=C1C)C2(C)C	1.5 (≈ 1.9 nM)	–
C=C1[C@@H](OC(=O)/C=C/c2ccccc2)CC[C@@]2(C)[C@@H](O)[C@H](OC(C)=O)C3=C(C)C(=O)C[C@@H]([C@@H](OC(C)=O)[C@H]12)C3(C)C	80 (≈ 142 nM)	Activity [1]: 185%
C=C1[C@@H](OC(=O)/C=C/c2ccccc2)CC[C@@]2(C)[C@@H](OC(C)=O)[C@H](OC(C)=O)C3=C(C)C(=O)C[C@@H]([C@@H](O)[C@H]12)C3(C)C	–	Activity [1]: 191%
C=C1[C@@H](OC(=O)/C=C/c2ccccc2)CC[C@@]2(C)[C@@H](OC(C)=O)[C@H](OC(C)=O)[C@@]34O[C@]3(C)C(=O)C[C@@H]([C@@H](OC(C)=O)[C@H]12)C4(C)C	–	Activity [2]: 142%
CC(=O)O[C@@]12CO[C@@H]1C[C@@H](O)[C@@]1(C)C(=O)[C@H](O)C3=C(C)[C@@H](OC(=O)[C@H](O)[C@@H](NC(=O)c4ccccc4)c4ccccc4)C[C@@](O)([C@@H](OC(=O)c4ccccc4)[C@H]21)C3(C)C	1.5 (≈ 1.85 nM)	–
C=C1[C@@H](OC(=O)/C=C/c2ccccc2)CC[C@@]2(C)[C@@H](OC(C)=O)[C@H](OC(C)=O)[C@@]34[C@H](C)C(=O)C[C@@](O)([C@@H](OC(C)=O)[C@@]132)C4(C)C	–	Activity [2]: 204%
CC(=O)O[C@H]1C(=O)[C@]2(C)[C@H](O)C[C@H]3OC[C@@]3(OC(C)=O)[C@H]2[C@H](OC(=O)c2ccccc2)[C@]2(O)C[C@H](OC(=O)[C@H](O)[C@@H](NC(=O)c3ccccc3)c3ccccc3)C(C)=C1C2(C)C	1.5 (≈ 1.76 nM)	–
CCCCCC(=O)N[C@@H](c1ccccc1)[C@@H](O)C(=O)O[C@H]1C[C@@]2(O)[C@@H](OC(=O)c3ccccc3)[C@@H]3[C@]4(OC(C)=O)CO[C@@H]4C[C@H](O)[C@@]3(C)C(=O)[C@H](O)C(=C1C)C2(C)C [10-DEACETYLTAXAYUNNANINE A]	1.5 (≈ 1.86 nM)	–
C=C1[C@H]2C[C@]3(C(C)(C)O)C[C@H](O)C(C)=C3[C@@H](OC(=O)c3ccccc3)[C@H](OC(C)=O)[C@]2(C)[C@@H](OC(C)=O)C[C@@H]1O [BREVIFOLIOL]	80 (≈ 144 nM)	–
C/C=C(\C)C(=O)N[C@@H](c1ccccc1)[C@@H](O)C(=O)O[C@H]1C[C@@]2(O)[C@@H](OC(=O)c3ccccc3)[C@@H]3[C@]4(OC(C)=O)CO[C@@H]4C[C@H](O)[C@@]3(C)C(=O)[C@H](OC(C)=O)C(=C1C)C2(C)C [CEPHALOMANNINE]	1.5 (≈ 1.8 nM)	–
CC(=O)O[C@H]1C(=O)[C@@]2(C)[C@H]([C@H](OC(=O)c3ccccc3)[C@]3(O)C[C@H](OC(=O)[C@H](O)[C@@H](NC(=O)c4ccccc4)c4ccccc4)C(C)=C1C3(C)C)[C@]1(OC(C)=O)CO[C@@H]1C[C@@H]2O [PACLITAXEL]	1.5 (≈ 1.76 nM)	–
C=C1[C@@H](OC(=O)/C=C/c2ccccc2)C[C@H](OC(C)=O)[C@@]2(C)[C@@H](OC(C)=O)[C@H](OC(C)=O)[C@]3(O)[C@@]4(C)CO[C@]3(C)C(=O)C[C@H]4[C@@H](OC(C)=O)[C@H]12 [TAXAGIFINE]	80 (≈ 115 nM)	–
CCCC(=O)N[C@@H](c1ccccc1)[C@@H](O)C(=O)O[C@H]1C[C@@]2(O)[C@@H](OC(=O)c3ccccc3)[C@@H]3[C@]4(OC(C)=O)CO[C@@H]4C[C@H](O)[C@@]3(C)C(=O)[C@H](OC(C)=O)C(=C1C)C2(C)C [TAXCULTIN]	1.5 (≈ 1.83 nM)	–
CCCCCC(=O)N[C@@H](c1ccccc1)[C@@H](O)C(=O)O[C@H]1C[C@@]2(O)[C@@H](OC(=O)c3ccccc3)[C@@H]3[C@]4(OC(C)=O)CO[C@@H]4C[C@H](O)[C@@]3(C)C(=O)[C@H](OC(C)=O)C(=C1C)C2(C)C [TAXOL C]	1.5 (≈ 1.77 nM)	–
C/C=C(\C)C(=O)O[C@@H]1C2=C(C)[C@@H](O)C[C@@](C(C)(C)O)([C@@H](OC(C)=O)[C@@H]3[C@]4(OC(C)=O)CO[C@@H]4C[C@H](OC(C)=O)[C@@]3(C)[C@H]1OC(C)=O)C2(C)C [TAXUSPINE Q]	80 (≈ 115 nM)	–
C=C1[C@@H](OC(=O)/C=C/c2ccccc2)C[C@H](OC(C)=O)[C@@]2(CO)[C@@H](OC(C)=O)[C@H](OC(C)=O)[C@]3(O)[C@@]4(C)CO[C@]3(C)C(=O)C[C@H]4[C@@H](OC(C)=O)[C@H]12 [TAXUSPINE S]	80 (≈ 112 nM)	–
C=C1[C@@H](OC(=O)/C=C/c2ccccc2)C[C@H](OC(C)=O)[C@@]2(COC(C)=O)[C@@H](OC(C)=O)[C@H](O)[C@]3(O)[C@@]4(C)CO[C@]3(C)C(=O)C[C@H]4[C@@H](OC(C)=O)[C@H]12 [TAXUSPINE T]	80 (≈ 112 nM)	–
CC(=O)O[C@H]1C[C@H]2[C@@H](OC(C)=O)/C=C3\C[C@](C)(C(=O)[C@H](O)C(=C1C)C2(C)C)[C@@H](OC(C)=O)C[C@@H]3O [TAXUSPINE W]	80 (≈ 162 nM)	–
C=C1[C@@H](OC(=O)C[C@H](c2ccccc2)N(C)C)CC[C@@]2(C)[C@@H](OC(C)=O)[C@H](OC(C)=O)C3=C(C)[C@@H](OC(C)=O)C[C@@H]([C@@H](O)[C@H]12)C3(C)C [TAXUSPINE Z]	–	Activity [3]: 106%
CC[C@]1(O)C[C@H]2CN(CCc3c([nH]c4ccccc34)[C@@](C(=O)OC)(c3cc4c(cc3OC)N(C=O)[C@H]3[C@@](O)(C(=O)OC)[C@H](OC(C)=O)[C@]5(CC)C=CCN6CC[C@]43[C@@H]65)C2)C1 [VINCRISTINE]	–	T/C (P388 [4]): 110%; T/C (P388 [5]): 92%
